The source of these data is PubChem BioAssay AID434971 (Sanford-Burnham Center for Chemical Genomics, 2010).

The whole screen tested about 11,000 compounds, of which about 510 (4.6%) were called active. The sample as a whole holds a higher share of actives than the screen did. Unmarked numbers belong to inactive results.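 The calls were made as follows: active = inhibition of at least 40% at 10 µM in either of the two replicates; inactive = the rest.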

The assay concerns intestinal alkaline phosphatase [Mus musculus]. In words: mouse intestinal phosphatase enzyme inhibition – biochemical, luminescence, single concentration, confirmation (AID 434971).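 Also: plate controls were DMSO wells with enzyme for no effect and buffer wells lacking enzyme for full effect.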 The note with it: purified mouse IAP, CDP-Star luminescence, 30 min; at 10 µM; stronger effect = higher value. The method in brief:
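System: mouse IAP enzyme; medium: DEA buffer containing ZnCl2 and MgCl2; also added: CDP-Star as the luminogenic phosphatase substrate; dosing: test compound delivered in DMSO; timing: 30 min enzyme-substrate-compound incubation at room temperature; detection: luminescence from CDP-Star dephosphorylation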
Regarding `O=C(CCCN1C(=O)/C(=C/c2ccco2)SC1=S)Nc1ccccc1`, the inhibition is 49.1% (active).

As to `C#CCOCCOCCOCCNc1nc(N2CCN(C(=O)CCCCCCCCCCNC(=O)Cn3cc(CCCCCN)nn3)CC2)nc(N2CCN(C(=O)CCCCCCCCCCNC(=O)[C@H](CO)n3cc(CCCSC)nn3)CC2)n1`, the inhibition is -153%.

As for `Clc1ccccc1CSc1nnc(-c2ccco2)c(-c2ccco2)n1`, the inhibition is 71.8% (active).

Regarding `CCN(c1ccccc1)S(=O)(=O)c1ccc2[nH]c(=O)[nH]c2c1`, the inhibition was 73.4% (active).

`O=C(CCCN1C(=O)/C(=C\c2ccco2)SC1=S)Nc1cccc2ccccc12`: the inhibition was 49.1% (active).

Take `COC(=O)c1ccc(NC(=O)Nc2ccc(C)cc2)cc1`: the inhibition was -115%.

As for `CCn1cc(CN2CCC(C(=O)Nc3cccc(-c4cccc(Cl)c4)c3)CC2)cn1`, the inhibition is -329%.

In the case of `O=c1ccc2c(-c3ccccc3S(=O)(=O)O)c3ccc(O)c(O)c3oc-2c1O`, the inhibition was 79.7% (active).

With `c1ccc(-c2cc3c(NCC4COc5ccccc5O4)ncnc3s2)cc1` (stereo not given), the inhibition was -97.1%.

On to `Oc1cc(O)c2c(c1)OC(c1ccc(O)c(O)c1)C(O)C2` (stereo not given), for which the inhibition was 84.5% (active).

Consider `COc1ccc(NC(=O)NC2CC3CCCC(C2)N3Cc2ccccc2)cc1` (stereo not given), for which the inhibition was -171%.

On to `Cc1cc(C)cc(NC(=O)NC2CCCCCCC2)c1`, for which the inhibition was -237%.

Take `CCn1cc(CN2CCC(C(=O)Nc3cccc(-c4cccc(Cl)c4)c3)CC2)c(C)n1`: the inhibition was -396%.

With `Nc1ccc2nc3c(=O)[nH]c(=S)[nH]c3nc2c1`, the inhibition was 78.3% (active).

Take `COc1cccc(/C=N\NC(=O)C2=NNC(=O)C2C)c1O` (stereo not given): the inhibition was 60.2% (active).

Consider `O=C(Nc1nc(-c2ccco2)c(-c2ccco2)s1)c1ccco1`, for which the inhibition is 74.3% (active).

In the case of `COc1ccccc1-n1c(-c2cc(-c3ccco3)[nH]n2)n[nH]c1=S`, the inhibition was 68.7% (active).

Take `CCc1ccc(NC(=O)NC(C)c2ccc3c(c2)OCO3)cc1` (stereo not given): the inhibition is -166%.

As for `Cc1ccc(Cc2cnc(N)s2)o1`, the inhibition is 58.5% (active).

With `O=C(Nc1cccc(-c2cccc(Cl)c2)c1)C1CCN(C2CCC2)CC1`, the inhibition is -294%.

As for `O=c1[nH]c(=S)[nH]c2[nH]c(=S)[nH]c12`, the inhibition is 81.9% (active).

For the compound `O=C(Nc1cccc(F)c1)NC1CCCCCCC1`, the inhibition is -142%.

With `Oc1ccc(CNc2ccccc2O)cc1`, the inhibition was 41.2% (active).

`COc1cc(C(=O)Nn2c(O)c(C3=c4ccccc4=NC3=O)sc2=S)ccc1O`: the inhibition was 93.1% (active).

On to `NS(=O)(=O)c1ccc(-c2ccc(/C=C3\SC(=O)NC3=O)o2)cc1`, for which the inhibition was 68.1% (active).

Consider `OCCCN1c2ccccc2Nc2nnc(-c3ccccc3)cc21`, for which the inhibition was -208%.

`c1ccc(CSc2nnc(-c3ccco3)c(-c3ccco3)n2)cc1`: the inhibition is 69% (active).

As to `COc1cc(/C=N\Nc2nc(-c3cccs3)c(NC(C)=O)s2)ccc1O`, the inhibition was 47% (active).

On to `Cc1cccc(CN2CCC(CNC(=O)Nc3ccc(F)c(Cl)c3)CC2)c1`, for which the inhibition is -115%.

`CC(C)S(=O)(=O)c1csc(NC(=O)Nc2ccc(Cl)cc2)c1Cl`: the inhibition is -116%.

Turning to `COc1ccc(OC)c(Nc2nc(-c3ccc(O)c(O)c3)cs2)c1`, the inhibition is 74.3% (active).

Take `O=[N+]([O-])c1cc(Cl)cc(/C=N/NC(=S)Nc2cc(S(=O)(=O)N3CCOCC3)ccc2Cl)c1O`: the inhibition was 40.3% (active).

With `Cc1cc(NC(=O)Nc2ccc(Cl)cc2)n(-c2ccccc2)n1`, the inhibition was -107%.

With `COc1ccc(CN2CCC(n3nccc3NC(=O)CCCc3ccccc3)CC2)cc1C`, the inhibition is -140%.

`Cc1ccc(C)c(CN2CCC(CNC(=O)Nc3ccc(C)c(F)c3)CC2)c1`: the inhibition is -116%.

As usually defined, the inhibition is the drop in the measured response relative to a control, in per cent.
